Test results: ChEMBL document CHEMBL1123950, “N-(Retinoyl)amino acids. Synthesis and chemopreventive activity in vitro” (1988)

Columns and labels:
[1] = test system: Cricetinae gen. sp.; test: Cultures with no evidence of squamous metaplasia at a conc of 10e-9 M; format: functional, Cricetulus griseus
In short: (§1)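 Tracheas from 29-31-day-old hamsters fed a vitamin A free diet; cultured in serum-free CMRL 1066 (insulin 1.0 μg/mL, hydrocortisone hemisuccinate 0.1 μg/mL, glutamine 2 mM, Garamycin 50 μg/mL), 50% O2/45% N2/5% CO2, rocked, 36 °C. Retinoid-free 3 days, then retinoid in DMSO (final 0.1%) for 7 days; medium and gas changed three times. Formalin-fixed day 10; squamous metaplasia graded: mild 2-10%, marked 10-40%, severe >40%.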

[2] = test system: Cricetinae gen. sp.; test: Cultures with marked degree of squamous metaplasia at a conc of 10e-9 M; format: functional, Cricetulus griseus; in short: as §1
[3] = test system: Cricetinae gen. sp.; test: Cultures with severe degree of squamous metaplasia at a conc of 10e-10 M; format: functional, Cricetulus griseus; in short: as §1
[4] = test system: Cricetinae gen. sp.; test: Cultures with minimal degree of squamous metaplasia at a conc of 10e-11 M; format: functional, Cricetulus griseus; in short: as §1
[5] = test system: Cricetinae gen. sp.; test: Cultures with no evidence of squamous metaplasia at a conc of 10e-8 M; format: functional, Cricetulus griseus; in short: as §1
[6] = test system: Cricetinae gen. sp.; test: Cultures with marked degree of squamous metaplasia at a conc of 10e-11 M; format: functional; in short: as §1
[7] = test system: Cricetinae gen. sp.; test: Cultures with severe degree of squamous metaplasia at a conc of 10e-9 M; format: functional, Cricetulus griseus; in short: as §1
[8] = test system: Cricetinae gen. sp.; test: Cultures with mild degree of squamous metaplasia at a conc of 10e-10 M; format: functional, Cricetulus griseus; in short: as §1
[9] = test system: Cricetinae gen. sp.; test: Cultures with mild degree of squamous metaplasia at a conc of 10e-8 M; format: functional, Cricetulus griseus; in short: as §1
[10] = test system: Cricetinae gen. sp.; test: Reversal of keratinization in vitamin A deficient hamster trachea culture at a conc of 10e-8 M; format: functional, Cricetulus griseus; details: read-out: ED50 (the source's name)
In short: (§2)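 Tracheas from 29-31-day-old hamsters kept on a vitamin A free diet, cultured in serum-free CMRL 1066 (insulin 1.0 μg/mL, hydrocortisone hemisuccinate 0.1 μg/mL, glutamine 2 mM, Garamycin 50 μg/mL), 50% O2/45% N2/5% CO2, rocked at 36 °C. Retinoid-free for 3 days, then retinoid in DMSO (0.1% final) for 7 days. Fixed in formalin; squamous metaplasia graded mild 2-10%, marked 10-40%, severe >40%.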

[11] = test system: Cricetinae gen. sp.; test: Cultures with minimal degree of squamous metaplasia at a conc of 10e-10 M; format: functional, Cricetulus griseus; in short: as §1
[12] = test system: Cricetinae gen. sp.; test: Cultures with no evidence of squamous metaplasia at a conc of 10e-11 M; format: functional, Cricetulus griseus; in short: as §1
[13] = test system: Cricetinae gen. sp.; test: Cultures with severe degree of squamous metaplasia at a conc of 10e-11 M; format: functional, Cricetulus griseus; in short: as §1
[14] = test system: Cricetinae gen. sp.; test: Cultures with mild degree of squamous metaplasia at a conc of 10e-9 M; format: functional, Cricetulus griseus; in short: as §1
[15] = test system: Cricetinae gen. sp.; test: Cultures with marked degree of squamous metaplasia at a conc of 10e-8 M; format: functional, Cricetulus griseus; in short: as §1
[16] = test system: Cricetinae gen. sp.; test: Cultures with severe degree of squamous metaplasia at a conc of 10e-8 M; format: functional, Cricetulus griseus; in short: as §1
[17] = test system: Cricetinae gen. sp.; test: Cultures with minimal degree of squamous metaplasia at a conc of 10e-8 M; format: functional, Cricetulus griseus; in short: as §1
[18] = test system: Cricetinae gen. sp.; test: Cultures with marked degree of squamous metaplasia at a conc of 10e-10 M; format: functional, Cricetulus griseus; in short: as §1
[19] = test system: Cricetinae gen. sp.; test: Cultures with mild degree of squamous metaplasia at a conc of 10e-11 M; format: functional, Cricetulus griseus; in short: as §1
[20] = test system: Cricetinae gen. sp.; test: Cultures with minimal degree of squamous metaplasia at a conc of 10e-9 M; format: functional, Cricetulus griseus; in short: as §1
[21] = test system: Cricetinae gen. sp.; test: Cultures with no evidence of squamous metaplasia at a conc of 10e-10 M; format: functional, Cricetulus griseus; in short: as §1
[22] = test system: Cricetinae gen. sp.; test: Reversal of keratinization in vitamin A deficient hamster trachea culture; format: functional, Cricetulus griseus; details: read-out: ED50 (the source's name); in short: as §2

EC50 [10]	EC50 [22]	SMILES	Culture [1]	Culture [2]	Culture [3]	Culture [5]	Culture [7]	Culture [8]	Culture [9]	Culture [11]	Culture [14]	Culture [15]	Culture [16]	Culture [17]	Culture [18]	Culture [20]	Culture [21]	further results
600 pM	–	CC1=C(/C=C/C(C)=C/C=C/C(C)=C\C(=O)NC(Cc2ccccc2)C(=O)O)C(C)(C)CCC1 (stereo unspecified)	53%	20%	14%	60%	7%	21%	13%	0%	20%	20%	7%	0%	36%	0%	29%	Culture [4]: 0%; Culture [6]: 43%; Culture [12]: 29%; Culture [13]: 14%; Culture [19]: 14%
700 pM	–	CC1=C(/C=C/C(C)=C/C=C/C(C)=C\C(=O)NC(C)C(=O)O)C(C)(C)CCC1 (stereo unspecified)	47%	40%	7%	100%	0%	21%	0%	0%	13%	0%	0%	0%	36%	0%	36%	Culture [4]: 0%; Culture [6]: 71%; Culture [12]: 14%; Culture [13]: 15%; Culture [19]: 0%
> 10000 pM	–	CC1=C(/C=C/C(C)=C/C=C/C(C)=C/C(=O)NC(CCC(=O)O)C(=O)O)C(C)(C)CCC1 (stereo unspecified)	25%	25%	0%	38%	0%	29%	12%	14%	50%	50%	0%	0%	43%	0%	14%	–
500 pM	–	CC1=C(/C=C/C(C)=C/C=C/C(C)=C\C(=O)NC(CC(C)C)C(=O)O)C(C)(C)CCC1 (stereo unspecified)	57%	14%	0%	72%	0%	14%	14%	0%	29%	14%	0%	0%	57%	0%	29%	Culture [4]: 0%; Culture [6]: 50%; Culture [12]: 33%; Culture [13]: 17%; Culture [19]: 0%
3000 pM	–	CC1=C(/C=C/C(C)=C/C=C/C(C)=C/C(=O)NC(Cc2ccc(O)cc2)C(=O)O)C(C)(C)CCC1 (stereo unspecified)	38%	50%	14%	75%	0%	14%	0%	0%	12%	25%	0%	0%	58%	0%	14%	–

Second part, the molecule before the results:

SMILES	EC50 [10]	EC50 [22]	Culture [1]	Culture [2]	Culture [3]	Culture [5]	Culture [7]	Culture [8]	Culture [9]	Culture [11]	Culture [14]	Culture [15]	Culture [16]	Culture [17]	Culture [18]	Culture [20]	Culture [21]	further results
CCNC(=O)/C=C(C)/C=C/C=C(C)/C=C/C1=C(C)CCCC1(C)C	–	1000 pM	–	–	–	–	–	–	–	–	–	–	–	–	–	–	–	–
CC1=C(/C=C/C(C)=C/C=C/C(C)=C\C(=O)Nc2ccc(O)cc2)C(C)(C)CCC1	–	> 1000 pM	–	–	–	–	–	–	–	–	–	–	–	–	–	–	–	–
CC1=C(/C=C/C(C)=C/C=C/C(C)=C/C(=O)NCCO)C(C)(C)CCC1	–	100 pM	–	–	–	–	–	–	–	–	–	–	–	–	–	–	–	–
CC1=C(/C=C/C(C)=C/C=C/C(C)=C/C(=O)Nc2ccc(O)cc2)C(C)(C)CCC1 [FENRETINIDE]	–	300 pM	–	–	–	–	–	–	–	–	–	–	–	–	–	–	–	–
CC1=C(/C=C/C(C)=C/C=C/C(C)=C\C(=O)O)C(C)(C)CCC1 [ISOTRETINOIN]	–	30 pM	–	–	–	–	–	–	–	–	–	–	–	–	–	–	–	–
CC1=C(/C=C/C(C)=C/C=C/C(C)=C/C(=O)O)C(C)(C)CCC1 [TRETINOIN]	–	30 pM	–	–	–	–	–	–	–	–	–	–	–	–	–	–	–	–
